STAT1 inh – inhibitors of IFN-gamma induced STAT1 signaling; 0.35% of 200,000 active; inhibition, % at 5.5 µM; NIH 3T3 STAT1-luciferase reporter, luminescence;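 active = inhibition above a set limit, the mean inhibition across all tested compounds plus 3 SD, cut at about 34% in these data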
STAT3 blocker – STAT3 signaling inhibition | 0.89% of 190,000 active | inhibition, % at 5.5 µM | AID 862 | U3A cells, IL-6 STAT3-luciferase reporter, luminescence; host cell line lacks STAT1;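 active = inhibition above the mean inhibition across all screened compounds plus 3 SD, cut at about 44% in these data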
STAT1 act – activators of IFN-gamma induced STAT1 signaling; NIH 3T3 STAT1-luciferase reporter, luminescence; 100% = IFN-gamma alone, no compound; activation (% of control), % at 5.5 µM; 2.6% of 200,000 active;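 active = activation above the screen-wide mean activation plus 3 SD, cut at about 130% in these data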
NF-kB neuron act – raises NF-kB expression in human neuronal cells; NF-kB reporter expression; active compounds read high; fold change at 12.5 µM; 1.6% of 190,000 active; in the data active = fold change above about 3.3
APP 5'UTR act – activates APP 5'UTR luciferase reporter; SH-SY5Y APP 5'UTR luciferase reporter, luminescence; zero percent = DMSO vehicle wells; activation, % at 2 µM; 1% of 190,000 active; AID 1276;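 active = activation above a set limit, based on mean plus 3 SD of controls, cut at about 140% in these data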
STAT3 act – increases IL-6 driven STAT3 reporter signal. 0.91% of 190,000 active. U3A cells, IL-6 STAT3-luciferase reporter, luminescence; 100% = signal with IL-6 EC80 alone. activation (% of control), % at 5.6 µM;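 active = activation above the screen-wide mean of compound activation plus 3 SD, cut at about 130% in these data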
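System – human U3A cells carrying STAT3-luciferase construct · Probe or stimulus – Interleukin-6, 33 ng/mL · Schedule – compound 1 h, then IL-6 6 h at 37 °C · Signal – luminescence from STAT3-driven luciferase reporter · Evaluation – percent of IL-6-only median luminescence · Benchmarks – IL-6-only high control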
STAT1 activ conf – STAT1 activation, confirmation assay | shares compounds with STAT1 act | NIH 3T3 STAT1-luciferase reporter, IFN-gamma potentiation, luminescence; 100% = IFN-gamma EC80 alone, no compound | activation (% of control), % at 5.7 µM | 97% of 1,200 active | AID 1262;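 active = activation above a set limit carried over from the earlier primary STAT1 screen, cut at about 140% in these data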
NFkB act – NF-kappaB activation in STAT1 activator counter-screen; shares compounds with STAT1 act; HEK293T NF-kB luciferase reporter, TNF-alpha stimulated, luminescence; 100% = TNF-alpha with vehicle only; activation (% of control), % at 5.7 µM; 43% of 1,200 active; AID 1306;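 active = activation above the mean of solvent-only control wells plus 3 SD, set per campaign, cut at about 130% in these data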;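 note: TNF-alpha given at a submaximal dose yielding about 80% of full reporter signal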
STAT3 act STAT1c – counter-screen for STAT1 activators: human STAT3 activation | U3A cells STAT3-luciferase reporter, IL-6, luminescence; cells lack STAT1; 100 = IL-6 alone, no compound effect | shares compounds with STAT1 act | 46% of 1,200 active | activation (% of control), % at 5.7 µM;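 active = activation above the solvent-only control well mean plus 3 SD, set per plate batch, cut at about 110% in these data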;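 note: higher means more STAT3 reporter activation so hits are non-selective activators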
Hits are given with their value; – = inactive; · = no result shown. In the library only some 4.9% were active in any assay of this set; here they are far more common.

SMILES	STAT1 inh	STAT3 blocker	STAT1 act	NF-kB neuron act	APP 5'UTR act	STAT3 act	STAT1 activ conf	NFkB act	STAT3 act STAT1c
CCOC(=O)c1ccc(Nc2cnc3ccccc3n2)cc1	–	–	171.0	5	135.8	–	194.2	139.2	113.6
O=C(Nc1ccc(-c2noc(-c3cccs3)n2)cc1)c1cccnc1	–	–	156.6	3.84	–	–	196.9	136.0	–
c1ccc(N2CCN(c3nc4cc5c(cc4s3)OCCO5)CC2)cc1	–	–	158	–	–	–	190	–	–
Cc1ccc(Sc2ccc(CN3CCCCC3)cc2[N+](=O)[O-])cc1	–	–	–	–	–	–	·	·	·
CC(C)CCNC(=O)NC(=O)COC(=O)CNC(=O)C1CCCCC1	–	–	–	–	–	–	·	·	·
COc1ccc(N(CCC(=O)O)S(=O)(=O)c2ccc(C)cc2C)cc1	–	–	–	–	–	–	·	·	·
COc1ccc(OCCSc2ncccn2)cc1	–	–	153.6	4.12	160.4	–	181.0	–	120.0
S=C(c1ccc(-c2ccc(Br)cc2)o1)N1CCCCC1	–	–	170	5.6	159	–	210	145	114
CC(=O)COc1ccc2c(C)c(-c3ccccc3)c(=O)oc2c1	–	–	156	–	–	–	156	–	–
CN(CC(CC(=O)Nc1nncs1)c1ccccc1)S(=O)(=O)c1ccc(Br)cc1 (stereo not drawn)	–	–	–	–	–	–	·	·	·
Cn1c(NCc2c(O)ccc3ccccc23)nc2ccccc21	–	–	–	–	–	–	·	·	·
CCOC(=O)CSc1nc2cc(C)ccc2cc1C#N	–	–	152.9	7.08	–	–	212.7	138.8	–
COc1ccc2oc(=N)c(C(=O)Nc3ccccc3)cc2c1	–	–	162.1	5.24	–	–	196.5	137.9	135.6
COc1ccc(OC)c(S(=O)(=O)NC(N)=NCCc2ccccc2OC)c1	–	–	–	–	–	–	·	·	·
O=c1c(-c2nc3ccccc3s2)cccn1Cc1ccccc1	–	–	161	3.7	–	–	211	–	–
CCN(CC)c1ccc(NC(=O)c2cccc(C)c2OC)c(C)c1	–	–	152.5	4.15	–	–	175.4	137.0	–
Cc1ccc(S(=O)(=O)Nc2cc3c(C(=O)Nc4ccccc4)c(C)oc3c3ccccc23)cc1	–	–	–	–	–	–	·	·	·
Cc1c(C(=O)N2CCc3ccccc32)oc2c1C(=O)CC(C)(C)C2	–	–	157	–	–	–	180	134	113
Cc1ccc(C(=O)N/N=C\c2cc3c(cc2Br)OCO3)s1	–	–	–	–	–	–	·	·	·
CCOc1ccccc1OCC(=O)NNC(=O)Cn1cnc2c1c(=O)n(C)c(=O)n2C	–	–	–	–	–	–	·	·	·
O=C(Nc1ccccc1)Nc1nncs1	–	–	–	–	–	–	·	·	·
COC(=O)c1ccc(/C=N/OCC(=O)NC2CCCC(C)C2C)cc1 (stereo not drawn)	–	–	–	–	–	–	·	·	·
COc1ccc(C(=O)NCCSc2ccccc2)cc1	–	–	156.9	5.72	–	–	192.7	–	111.5
O=C(Nc1nc(-c2cccs2)cs1)c1cc2ccccc2oc1=O	–	–	–	–	–	–	·	·	·
Cc1ccc(C2=Nc3cccnc3C(c3ccccc3)=NN2)cc1	–	–	156	–	–	–	202	143	115
SMILES	STAT1 inh	STAT3 blocker	STAT1 act	NF-kB neuron act	APP 5'UTR act	STAT3 act	STAT1 activ conf	NFkB act	STAT3 act STAT1c
CC(C)SCC(=O)Nc1ncc2c(n1)-c1ccccc1CC2	–	–	–	–	–	–	·	·	·
CC1CCc2c(sc(NC(=O)C3CCCO3)c2C#N)C1 (stereo not drawn)	–	–	153.5	4.62	143.7	–	168.5	134.0	114.5
O=[N+]([O-])c1cccc(-c2cn3ccccc3n2)c1	–	–	153	5.5	–	–	206	141	115
Cn1cnnc1SCCCN1C(=O)c2cccc3cccc(c23)C1=O	–	–	–	·	–	–	·	·	·
O=C(Cc1ccccc1)NCCC1=CCCCC1	–	–	–	–	–	–	·	·	·
Cc1ncsc1C(=O)Nc1nc2c(s1)CC(C)CC2 (stereo not drawn)	–	–	151.9	4.64	–	–	178.5	–	–
O=C(O)c1ccc2c3c(cccc13)C(=O)N(c1ccccc1)C2=O	–	–	–	–	–	–	·	·	·
C=CCNc1nc(-c2ccc(Cl)cc2)cs1	–	–	182	7.5	166	–	215	141	–
Cc1cccc(-n2c(SCc3ccc(C#N)cc3)nnc2-c2c[nH]c3ccccc23)c1	–	–	–	–	–	–	·	·	·
Cc1cc(C(=O)Nc2sc3c(c2C#N)CCCCC3)cs1	–	–	176	4.2	159	–	255	146	111
C=CCNc1oc(/C=C/c2ccccc2)nc1C#N	–	–	155.2	7.24	173.9	–	196.9	143.7	113.7
CC1=NOC(=O)/C1=C\c1ccc(-c2ccc(Cl)c(C(=O)O)c2)o1	–	–	–	–	–	–	·	·	·
Cc1cc(C)nc(NC(=O)/C=C/c2ccccc2Cl)c1	–	–	–	–	–	–	·	·	·
Cc1nnc(N(C)C(=O)c2ccncc2)s1	–	–	–	–	–	–	·	·	·
N/C(=N\OC(=O)c1ccc2c(c1)OCO2)c1ccc(Cl)cc1	–	–	153	5.9	–	–	187	–	–
CCc1ccc(/C=N/NC(=O)c2c[nH]c3ccccc23)s1	–	–	154	–	–	–	189	–	115
Nc1nc(-c2ccc(Cl)cc2)nnc1-c1ccc(Br)cc1	–	–	165	3.8	194	–	191	143	–
N#C/C(=C/c1ccc(N2CCCCC2)o1)C(=O)Nc1ccc(Cl)cc1	–	–	155	–	–	–	183	–	–
CCCC(=O)N1CCN(c2ccc(NC(=O)c3ccc(Br)o3)cc2)CC1	–	–	–	–	–	–	·	·	·
CC(C)OC(=O)CCCNc1ccc([N+](=O)[O-])cc1[N+](=O)[O-]	–	–	–	–	–	–	·	·	·
CC(C)(C)N=C1NN=C(c2cc3ccccc3o2)CS1	–	–	169.3	–	–	–	207.2	–	–

Screens as filed in PubChem.
